Measured values collected from several papers.
Each line is one published result; the experiments were not run side by side.
EIF2AK4: eIF-2-alpha kinase GCN2 (EIF2AK4, Homo sapiens, UniProt Q9P2K8)
EIF2AK4 S808G: eIF-2-alpha kinase GCN2 (EIF2AK4, Homo sapiens, UniProt Q9P2K8, S808G)
EIF2AK4 S808G C-terminal kinase domain: eIF-2-alpha kinase GCN2, C-terminal kinase domain (EIF2AK4, Homo sapiens, UniProt Q9P2K8, S808G)

`COc1cc(Cl)c(C(=O)N[C@@H](CN[C@H]2CC[C@@H](N)CC2)Cc2ccc(C#N)cc2)cc1-c1ccc(CN[C@H](C)c2ccc(C)cc2)o1` has a remaining activity of 102% (EIF2AK4; enzyme activity, inhibitor; 1 µM).
`Cc1cc(NC(=O)c2cccc3cc(-c4cccc5[nH]nc(N)c45)ccc23)ccc1F` gave an activity vs control of 92% (EIF2AK4; enzyme activity, inhibitor; 0.1 µM).
`CC(=O)Nc1c(C(C)=O)c(=O)n(C)c2nc(-c3ccc(Cl)cc3Cl)c(-c3ccc(Cl)cc3)cc12` gave a remaining binding of 48% (EIF2AK4 S808G; binding, competition with immobilised ligand; 1 µM).
`Nc1ncnc2occ(-c3ccc(NC(=O)Nc4cc(C(F)(F)F)ccc4F)cc3)c12` has a remaining signal of 3.6% (EIF2AK4 S808G C-terminal kinase domain; cell-free assay, inhibitor; 20 µM).
The inhibition of `CNc1cc(Oc2cc(C(=O)Nc3cc(N4CCN(C)CC4)cc(C(F)(F)F)c3)ccc2C)ncn1` is reported as 37% (EIF2AK4; target engagement in cells, inhibitor, chemoproteomics; Huh-7; 1 µM).
For `CN1CC(Oc2cnc(C#N)cc2-c2ccn3nc(NC(=O)C4CC4)cc3c2)C1`, the inhibition was 15% (EIF2AK4; enzyme activity, inhibitor; 1 µM).
The remaining activity of `Cc1cnc(NC2CCOCC2)nc1-n1cnc(C(=O)NC(CN)c2cc(F)cc(Cl)c2)c1` (stereo not shown) is reported as 82% (EIF2AK4; enzyme activity, inhibitor, radiometric; 1 µM).
For `COc1ccc2cc(OCC3(C(=O)O)CN(C(=O)c4ccc(F)cc4)C3)ccc2c1`, the remaining binding was 100% (EIF2AK4 S808G C-terminal kinase domain; cell-free assay, competition with immobilised ligand; 1 µM).
`Cc1ccc(NC(=O)c2ccc(C)c(C(F)(F)F)c2)cc1C#Cc1nn(C2CCC(O)CC2)c2ncnc(N)c12` (stereo not shown) has a remaining signal of 50% (EIF2AK4; cell-free assay; 10 µM).
`Cc1ccc(C(=O)Nc2ccc(CN3CCN(C)CC3)c(C(F)(F)F)c2)cc1C#Cc1cnc2cccnn12` has a remaining activity of 85% (EIF2AK4 S808G; enzyme activity, inhibitor; 23.5 nM).
